Data reported in ChEMBL document CHEMBL2177098, “Synthesis and evaluation of novel ¹⁸F labeled 2-pyridinylbenzoxazole and 2-pyridinylbenzothiazole derivatives as ligands for positron emission tomography (PET) imaging of β-amyloid plaques” (J Med Chem, 2012).

How the values were obtained:
Heart [1] = test: Drug uptake in ICR mouse heart at 370 kBq/100 ul, iv at 30 mins by gamma-counting analysis; assay type: ADME, organism-based; details: in vivo, 0.5 h
Summary of the method: (§1)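 Male ICR mice (5 weeks, about 20 g) got 18F tracer in saline (370 KBq per 100 μL) via tail vein; n = 5 per time point, killed at 2, 10, 30, 60 min. Organs weighed and γ-counted; percent dose per gram wet tissue from comparison with diluted injectate aliquots.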

Brain [2] = test: Drug uptake in ICR mouse brain at 370 kBq/100 ul, iv at 10 mins by gamma-counting analysis; assay type: ADME, organism-based; details: in vivo; summary of the method: as §1
Blood [3] = test: Drug uptake in ICR mouse blood at 370 kBq/100 ul, iv at 10 mins by gamma-counting analysis; assay type: ADME, organism-based; details: in vivo; summary of the method: as §1
Heart [4] = test: Drug uptake in ICR mouse heart at 370 kBq/100 ul, iv at 2 mins by gamma-counting analysis; assay type: ADME, organism-based; details: in vivo; summary of the method: as §1
Stomach [5] = test: Drug uptake in ICR mouse stomach assessed per organ at 370 kBq/100 ul, iv at 30 mins by gamma-counting analysis; assay type: ADME, organism-based; details: in vivo, 0.5 h
Summary of the method: (§2)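 Male ICR mice (5 weeks, about 20 g) got 18F tracer in saline (370 KBq per 100 μL) via tail vein; n = 5 per time point, killed at 2, 10, 30, 60 min. Organs removed and γ-counted against diluted injectate; expressed as % injected dose per organ.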

Bone [6] = test: Drug uptake in ICR mouse bone at 370 kBq/100 ul, iv at 60 mins by gamma-counting analysis; assay type: ADME, organism-based, Bone element; details: in vivo, 1 h; summary of the method: as §1
Kidney [7] = test: Drug uptake in ICR mouse kidney at 370 kBq/100 ul, iv at 2 mins by gamma-counting analysis; assay type: ADME, organism-based; details: in vivo; summary of the method: as §1
Bone [8] = test: Drug uptake in ICR mouse bone at 370 kBq/100 ul, iv at 30 mins by gamma-counting analysis; assay type: ADME, organism-based, Bone element; details: in vivo, 0.5 h; summary of the method: as §1
Stomach [9] = test: Drug uptake in ICR mouse stomach assessed per organ at 370 kBq/100 ul, iv at 60 mins by gamma-counting analysis; assay type: ADME, organism-based; details: in vivo, 1 h
Summary of the method: (§3)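 Normal male ICR mice (5 weeks, about 20 g) received the ¹⁸F tracer in saline (370 KBq per 100 μL) by tail-vein injection. Groups of n = 5 were killed at 2, 10, 30 and 60 min. Organs were removed, weighed and γ-counted against diluted aliquots of the injectate, giving % dose per gram. Stomach and intestine were expressed per organ. The brain ratio is 2 min/60 min uptake. Values are mean ± SD.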

Brain [10] = test: Drug uptake in ICR mouse brain at 370 kBq/100 ul, iv at 30 mins by gamma-counting analysis; assay type: ADME, organism-based; details: in vivo, 0.5 h; summary of the method: as §1
Kidney [11] = test: Drug uptake in ICR mouse kidney at 370 kBq/100 ul, iv at 60 mins by gamma-counting analysis; assay type: ADME, organism-based; details: in vivo, 1 h; summary of the method: as §1
Brain [12] = test: Ratio of drug uptake in brain at 2 mins to drug uptake in brain at 60 mins in ICR mouse at 370 KBq/100 ul, iv; assay type: ADME, organism-based; details: in vivo; summary of the method: as §3
Brain [13] = test: Drug uptake in ICR mouse brain at 370 kBq/100 ul, iv at 60 mins by gamma-counting analysis; assay type: ADME, organism-based; details: in vivo, 1 h; summary of the method: as §1
Blood [14] = test: Drug uptake in ICR mouse blood at 370 kBq/100 ul, iv at 2 mins by gamma-counting analysis; assay type: ADME, organism-based; details: in vivo; summary of the method: as §1
Blood [15] = test: Drug uptake in ICR mouse blood at 370 kBq/100 ul, iv at 60 mins by gamma-counting analysis; assay type: ADME, organism-based; details: in vivo, 1 h; summary of the method: as §1
Stomach [16] = test: Drug uptake in ICR mouse stomach assessed per organ at 370 kBq/100 ul, iv at 10 mins by gamma-counting analysis; assay type: ADME, organism-based; details: in vivo; summary of the method: as §2
Heart [17] = test: Drug uptake in ICR mouse heart at 370 kBq/100 ul, iv at 60 mins by gamma-counting analysis; assay type: ADME, organism-based; details: in vivo, 1 h; summary of the method: as §1
Spleen [18] = test: Drug uptake in ICR mouse spleen at 370 kBq/100 ul, iv at 60 mins by gamma-counting analysis; assay type: ADME, organism-based; details: in vivo, 1 h; summary of the method: as §1
Kidney [19] = test: Drug uptake in ICR mouse kidney at 370 kBq/100 ul, iv at 10 mins by gamma-counting analysis; assay type: ADME, organism-based; details: in vivo; summary of the method: as §1
Liver [20] = test: Drug uptake in ICR mouse liver at 370 kBq/100 ul, iv at 30 mins by gamma-counting analysis; assay type: ADME, organism-based; details: in vivo, 0.5 h; summary of the method: as §1
Brain [21] = test: Drug uptake in ICR mouse brain at 370 kBq/100 ul, iv at 2 mins by gamma-counting analysis; assay type: ADME, organism-based; details: in vivo; summary of the method: as §1
Lung [22] = test: Drug uptake in ICR mouse lung at 370 kBq/100 ul, iv at 10 mins by gamma-counting analysis; assay type: ADME, organism-based; details: in vivo; summary of the method: as §1
Spleen [23] = test: Drug uptake in ICR mouse spleen at 370 kBq/100 ul, iv at 10 mins by gamma-counting analysis; assay type: ADME, organism-based; details: in vivo; summary of the method: as §1
Stomach [24] = test: Drug uptake in ICR mouse stomach assessed per organ at 370 kBq/100 ul, iv at 2 mins by gamma-counting analysis; assay type: ADME, organism-based; details: in vivo; summary of the method: as §2
Blood [25] = test: Drug uptake in ICR mouse blood at 370 kBq/100 ul, iv at 30 mins by gamma-counting analysis; assay type: ADME, organism-based; details: in vivo, 0.5 h; summary of the method: as §1
Liver [26] = test: Drug uptake in ICR mouse liver at 370 kBq/100 ul, iv at 60 mins by gamma-counting analysis; assay type: ADME, organism-based; details: in vivo, 1 h; summary of the method: as §1
Kidney [27] = test: Drug uptake in ICR mouse kidney at 370 kBq/100 ul, iv at 30 mins by gamma-counting analysis; assay type: ADME, organism-based; details: in vivo, 0.5 h; summary of the method: as §1
[28] = Displacement of [125I]-IMPY from amyloid beta (1 to 42) fibrils after 2 hrs by gamma-counting analysis
Summary of the method: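 Competition binding with aggregated Aβ1-42 fibrils and [125I]IMPY (60000−100000 cpm/100 μL) in 0.05% BSA (1 mL total); inhibitors 10⁻⁴−10^−8.5 M in ethanol. Incubated 37 °C for 2 h, then GF/B vacuum filtration with PBS (0.02 M, pH 7.4) washes and γ counting. Three repeats; IC50 converted to Ki by Cheng−Prusoff.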

Intestine [29] = test: Drug uptake in ICR mouse intestine assessed per organ at 370 kBq/100 ul, iv at 30 mins by gamma-counting analysis; assay type: ADME, organism-based; details: in vivo, 0.5 h; summary of the method: as §2
Intestine [30] = test: Drug uptake in ICR mouse intestine assessed per organ at 370 kBq/100 ul, iv at 60 mins by gamma-counting analysis; assay type: ADME, organism-based; details: in vivo, 1 h; summary of the method: as §2
Bone [31] = test: Drug uptake in ICR mouse bone at 370 kBq/100 ul, iv at 10 mins by gamma-counting analysis; assay type: ADME, organism-based, Bone element; details: in vivo; summary of the method: as §1
Liver [32] = test: Drug uptake in ICR mouse liver at 370 kBq/100 ul, iv at 10 mins by gamma-counting analysis; assay type: ADME, organism-based; details: in vivo; summary of the method: as §1
Heart [33] = test: Drug uptake in ICR mouse heart at 370 kBq/100 ul, iv at 10 mins by gamma-counting analysis; assay type: ADME, organism-based; details: in vivo; summary of the method: as §1
Intestine [34] = test: Drug uptake in ICR mouse intestine assessed per organ at 370 kBq/100 ul, iv at 10 mins by gamma-counting analysis; assay type: ADME, organism-based; details: in vivo; summary of the method: as §2
[35] = n-Octanol-PBS buffer partition coefficient, log D of the compound at 1.5 MBq after 3 mins at pH 7.4; assay type: physicochemical
Summary of the method: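 The tracer was partitioned between n-octanol and PBS by vortexing for 3 min at room temperature, then centrifuged for 5 min at 3000 rpm. Samples of the octanol (50 μL) and aqueous (500 μL) layers were counted. log D is the log of the octanol/PBS counts-per-gram ratio. The octanol layer was repartitioned until values were consistent. Measured in triplicate and repeated three times.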

Spleen [36] = test: Drug uptake in ICR mouse spleen at 370 kBq/100 ul, iv at 30 mins by gamma-counting analysis; assay type: ADME, organism-based; details: in vivo, 0.5 h; summary of the method: as §1
Lung [37] = test: Drug uptake in ICR mouse lung at 370 kBq/100 ul, iv at 30 mins by gamma-counting analysis; assay type: ADME, organism-based; details: in vivo, 0.5 h; summary of the method: as §1
Bone [38] = test: Drug uptake in ICR mouse bone at 370 kBq/100 ul, iv at 2 mins by gamma-counting analysis; assay type: ADME, organism-based, Bone element; details: in vivo; summary of the method: as §1
Intestine [39] = test: Drug uptake in ICR mouse intestine assessed per organ at 370 kBq/100 ul, iv at 2 mins by gamma-counting analysis; assay type: ADME, organism-based; details: in vivo; summary of the method: as §2
Spleen [40] = test: Drug uptake in ICR mouse spleen at 370 kBq/100 ul, iv at 2 mins by gamma-counting analysis; assay type: ADME, organism-based; details: in vivo; summary of the method: as §1
Liver [41] = test: Drug uptake in ICR mouse liver at 370 kBq/100 ul, iv at 2 mins by gamma-counting analysis; assay type: ADME, organism-based; details: in vivo; summary of the method: as §1
Lung [42] = test: Drug uptake in ICR mouse lung at 370 kBq/100 ul, iv at 2 mins by gamma-counting analysis; assay type: ADME, organism-based; details: in vivo; summary of the method: as §1
Brain [43] = test: Drug uptake in wild type C57BL6 mouse brain at 370 KBq/100 ul after 1 hr by autoradiographic analysis; assay type: ADME, tissue-based; details: in vitro
Summary of the method: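 Paraffin brain sections from 12-month-old male control C57BL6 mice were deparaffinized through xylene and graded ethanol, then held in PBS (0.2 M, pH 7.4) for 30 min. They were incubated with the ¹⁸F tracer (370 KBq per 100 μL) for 1 h at room temperature. Sections were washed in 40% EtOH, rinsed with water for 1 min, dried, and exposed to a phosphor plate for 2 h. The same sections were then stained with thioflavin S.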

Lung [44] = test: Drug uptake in ICR mouse lung at 370 kBq/100 ul, iv at 60 mins by gamma-counting analysis; assay type: ADME, organism-based; details: in vivo, 1 h; summary of the method: as §1

- Drug uptake (Heart [1]): 2.62 % ID/g
- Drug uptake (Brain [2]): 2.64 % ID/g
- Drug uptake (Blood [3]): 5.44 % ID/g
- Drug uptake (Heart [4]): 4.5 % ID/g
- Drug uptake (Stomach [5]): 14.13 %ID
- Drug uptake (Bone [6]): 1.58 % ID/g
- Drug uptake (Kidney [7]): 6.82 % ID/g
- Drug uptake (Bone [8]): 1.64 % ID/g
- Drug uptake (Stomach [9]): 11.34 %ID
- Drug uptake (Brain [10]): 1.98 % ID/g
- Drug uptake (Kidney [11]): 3.01 % ID/g
- Ratio (Brain [12]): 1.77
- Drug uptake (Brain [13]): 1.84 % ID/g
- Drug uptake (Blood [14]): 9.79 % ID/g
- Drug uptake (Blood [15]): 3.79 % ID/g
- Drug uptake (Stomach [16]): 8.98 %ID
- Drug uptake (Heart [17]): 2.02 % ID/g
- Drug uptake (Spleen [18]): 1.47 % ID/g
- Drug uptake (Kidney [19]): 5.45 % ID/g
- Drug uptake (Liver [20]): 6.79 % ID/g
- Drug uptake (Brain [21]): 3.26 % ID/g
- Drug uptake (Lung [22]): 4.59 % ID/g
- Drug uptake (Spleen [23]): 2.97 % ID/g
- Drug uptake (Stomach [24]): 2.55 %ID
- Drug uptake (Blood [25]): 4.96 % ID/g
- Drug uptake (Liver [26]): 4.75 % ID/g
- Drug uptake (Kidney [27]): 3.88 % ID/g
- Ki [28]: 5.8 nM
- Drug uptake (Intestine [29]): 19.57 %ID
- Drug uptake (Intestine [30]): 26.66 %ID
- Drug uptake (Bone [31]): 0.95 % ID/g
- Drug uptake (Liver [32]): 11.6 % ID/g
- Drug uptake (Heart [33]): 3.3 % ID/g
- Drug uptake (Intestine [34]): 10.4 %ID
- logD at 0.05 h [35]: 3.08
- Drug uptake (Spleen [36]): 2.59 % ID/g
- Drug uptake (Lung [37]): 3.28 % ID/g
- Drug uptake (Bone [38]): 1.86 % ID/g
- Drug uptake (Intestine [39]): 4.68 %ID
- Drug uptake (Spleen [40]): 3.14 % ID/g
- Drug uptake (Liver [41]): 12.9 % ID/g
- Drug uptake (Lung [42]): 6.69 % ID/g
- Drug uptake (Brain [43]): Not Active
- Drug uptake (Lung [44]): 2.33 % ID/g
Structure (SMILES): CN(C)c1ccc(-c2nc3ccc(OCCOCCOCC[18F])cc3s2)cn1
